From the array DNA melting data of Ke et al. (doi:10.1101/2024.01.08.574731) come the findings set out here.

Data set [1] in a line: melting temperature; fluorescence melt of hairpins on a sequencing array, two-state fit, raised by 9.35 °C to match UV melts. As to conditions: sodium 0.088 M. The method, boiled down:
(§1)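 Hairpins were imaged by Cy3 fluorescence on a sequenced MiSeq flow cell with annealed Cy3 and quencher oligos, in 50 mM Na-HEPES pH 8.0, 25 mM NaCl, in 2.5 °C steps up to 60 °C. Bootstrapped two-state fits of normalised signals gave melting temperature and folding enthalpy. Four replicates were combined by inverse variance, and fitted temperatures were raised by 9.35 °C to match UV melts.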

Data set [2] can be described thus: folding enthalpy; higher = less favourable; fluorescence melt of hairpins on a sequencing array, two-state fit. As to conditions: sodium 0.088 M. The method, boiled down:
as §1

Consider GACCAGGGAAACCTGATC ((.((((....)))).)), for which, in data set [1], the Tm came to 34.8 °C. Also, the folding enthalpy in data set [2] is -22.3 kcal/mol.
On the same counts, the results for GCCTTTCGAAAGAACGGC (((.(((....))).))) are 48.8 °C and -39.5 kcal/mol.
In the case of GAGTCAGGAAACTGACTC (((((((....))))))), the Tm in data set [1] was 62.6 °C. The folding enthalpy in data set [2] was -37 kcal/mol.
Consider GATCGCATTGGCGATC ((((((....)))))), for which the Tm in data set [1] is 68.8 °C. Also, the folding enthalpy in data set [2] is -33.2 kcal/mol.
On the same counts, the results for GGTTTCGGAAACGAAATC (.(((((....))))).) are 48 °C and -25.1 kcal/mol.
On the same counts, the results for GATCATGCCATGATC ((((((...)))))) are 50.9 °C and -40 kcal/mol.
Taken in the same sequence, the figures for GTGATCGGAAACGATTAC ((.((((....)))).)) were 48.2 °C and -24.4 kcal/mol.
For the sequence GATCGCTCAGGCGATC ((((((....)))))), in data set [1], the Tm turned out to be 67.9 °C. The folding enthalpy in data set [2] is -36.1 kcal/mol.
For the sequence CGTCACGGAAACGTTACG (((.(((....))).))), the Tm in data set [1] stood at 45.3 °C. In data set [2], the folding enthalpy is -31.2 kcal/mol.
Taken in the same sequence, the figures for GCTACGCGAAAGCGGTGC ((..(((....)))..)) were 56 °C and -16 kcal/mol.
Taken in the same sequence, the figures for GATCGCTCGGGCGATC ((((((....)))))) were 69.2 °C and -38.6 kcal/mol.
Taken in the same sequence, the figures for GATCCTGAACAGGATC ((((((....)))))) were 59.9 °C and -38.4 kcal/mol.
Turning to GATCAGACCACTGATC ((((((....)))))), the Tm in data set [1] was 49.4 °C. Further, in data set [2], the folding enthalpy is -37.1 kcal/mol.
GACGTACCGAAAGGTGTC (((..(((....)))))): the Tm in data set [1] turned out to be 41.9 °C. In addition, the folding enthalpy in data set [2] was -22.4 kcal/mol.
In the case of GAACCTGGAAACAGGTTC (((((((....))))))), the Tm in data set [1] was determined as 65.5 °C. Besides, the folding enthalpy in data set [2] was -36.9 kcal/mol.
Taken in the same sequence, the figures for GTTTATGGAAACATGAAC (((.(((....))).))) were 35.7 °C and -31.3 kcal/mol.
On the same counts, the results for GCGCACGGAAACGCACGC (((..((....))..))) are 42.2 °C and -31.2 kcal/mol.
Taken in the same sequence, the figures for CGCGGAACTATCCGCG ((((((....)))))) were 68.7 °C and -31.2 kcal/mol.
As for GCCAGGGGAAACCCCGGC (((.(((....))).))), the Tm in data set [1] is 59.8 °C. Besides, the folding enthalpy in data set [2] was -38.6 kcal/mol.
On the same counts, the results for GATGCCGAAAGGCAATC ((((((....))).))) are 53 °C and -13.8 kcal/mol.
On the same counts, the results for GGGGCGGGAAACCGTCCC (((.(((....))).))) are 67.7 °C and -34.9 kcal/mol.
On the same counts, the results for GATCTCCACGGAGATC ((((((....)))))) are 55.9 °C and -39.2 kcal/mol.
On to GATCGACTATTCGATC ((((((....)))))), for which the Tm in data set [1] is 50.5 °C. In addition, in data set [2], the folding enthalpy was -38.4 kcal/mol.
On the same counts, the results for GCAATGCGAAAGCACGGC ((..(((....)))..)) are 36.3 °C and -19.9 kcal/mol.
Taken in the same sequence, the figures for GTGAGCGAAAGCTTTCAC ((((((....)))..))) were 32.3 °C and -10.7 kcal/mol.
On the same counts, the results for GGTGAGTCGAAAGACACC (((..(((....)))))) are 39.5 °C and -17.9 kcal/mol.
Consider GCTTAGGGAAACCCAAGC ((((.((....)).)))), for which the Tm in data set [1] turned out to be 44 °C. Also, in data set [2], the folding enthalpy is -26.7 kcal/mol.
Consider GCCCACGCGAAAGCGGGC (((..(((....)))))), for which the Tm in data set [1] was 61.8 °C. In addition, in data set [2], the folding enthalpy was -11.9 kcal/mol.
Turning to GTACTCGAAAGAGCTTAC ((((((....)))..))), the Tm in data set [1] was 27.6 °C. For the same sequence, the folding enthalpy in data set [2] is -11.4 kcal/mol.
For the sequence GCTAGCGAAAGCTATAGC ((((((....)))..))), the Tm in data set [1] was 46.5 °C. Besides, the folding enthalpy in data set [2] was -18.5 kcal/mol.
Taken in the same sequence, the figures for GGCGCTTCGAAAGAAGCC (((..(((....)))))) were 47.8 °C and -9.84 kcal/mol.
Taken in the same sequence, the figures for GGCAGCGAAAGCTCGGCC ((((((....)))..))) were 53.5 °C and -17.7 kcal/mol.
On the same counts, the results for GTCAAGGGAAACCTTGAC (((((((....))))))) are 58 °C and -47.2 kcal/mol.
GACTTGGGAAACCAGGTC (((.(((....))).))): the Tm in data set [1] was 46.4 °C. For the same sequence, in data set [2], the folding enthalpy is -37 kcal/mol.
For GATCATCGTATGATC ((((((...)))))), the Tm in data set [1] was found to be 48.5 °C. Further, in data set [2], the folding enthalpy was -32.8 kcal/mol.
Taken in the same sequence, the figures for GCGGGTGGAAACACCCAC (.(((((....))))).) were 48.7 °C and -11.5 kcal/mol.
